Data on 1 molecule can be found in ChEMBL document CHEMBL1240363, “Pharmacokinetics of ertapenem following intravenous and subcutaneous infusions in patients” (Antimicrob Agents Chemother, 2010).

Data set [1] is described as follows: fT>MIC […] Klebsiella pneumoniae-infected kinetic model. The format is functional.
Data set [2] is described as follows: fT>MIC […] Escherichia coli-infected kinetic model. The format is functional.
Data set [3] in a line: Half life in patient with bacterial infection at […], iv administered at 30 mins regimen for 24 hrs by LC/MS/MS analysis. In kind it is ADME, organism-based. As to conditions: human, in vivo. A digest of the protocol:
(§1)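 Six infected patients received ertapenem 1 g once daily, infused over 30 min: first i.v. via a central vein, then s.c. into the anterior thigh for one day. Arterial plasma was sampled over 24 h at steady state (i.v. on days 4–7). Plasma was stabilized 1:1 at pH 6.5 and assayed by LC-MS/MS. Total concentrations were fitted with compartmental models (1/y weighting), giving Cmax, tmax, t1/2, AUC0-24, CL and Vss as mean ± SD.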

Data set [4] in a line: Volume of distribution at steady state in patient with bacterial infection at 1 gm, iv administered at 30 mins regimen for 24 hrs by LC/MS/MS analysis. As to conditions: human, in vivo, read-out: Vdss.
A short description of data set [5]: fT>MIC […]-infected kinetic model. The format is functional.
Data set [6] is described as follows: Tmax in patient with bacterial infection at 1 gm[…], iv administered at 30 mins regimen for 24 hrs by LC/MS/MS analysis. In kind it is ADME, organism-based. The settings on record: human, in vivo. A digest of the protocol: as §1
Data set [7] in a line: Clearance in patient with bacterial infection at 1 gm[…], iv administered at 30 mins regimen for 24 hrs by LC/MS/MS analysis. In kind it is ADME, organism-based. The settings on record: human, in vivo. An outline of the steps: as §1
A short description of data set [8]: Half life in patient with bacterial infection at […], sc administered at 30 mins regimen for 24 hrs by LC/MS/MS analysis. The format is ADME, organism-based. As to conditions: human, in vivo. An outline of the steps:
as §1

A further data set deals with Homo sapiens. Briefly: Ratio of AUC (0 to 24 hrs) in sc dosed patient with bacterial infection to AUC (0 to 24 hrs) in iv dosed patient with bacterial infection. The format is ADME, organism-based. As to conditions: in vivo. A digest of the protocol:
as §1

Data set [9] is described as follows: Tmax in patient with bacterial infection at 1 gm[…], sc administered at 30 mins regimen for 24 hrs by LC/MS/MS analysis. In kind it is ADME, organism-based. As to conditions: human, in vivo. A digest of the protocol: as §1
Data set [10] in a line: Cmax in patient with bacterial infection at 1 gm[…], iv administered at 30 mins regimen for 24 hrs by LC/MS/MS analysis. In kind it is ADME, organism-based. Set-up: route intravenous. The settings on record: human, in vivo. An outline of the steps:
as §1

A short description of data set [11]: Cmax in patient with bacterial infection at 1 gm[…], sc administered at 30 mins regimen for 24 hrs by LC/MS/MS analysis. The format is ADME, organism-based. Set-up: route subcutaneous. The settings on record: human, in vivo. An outline of the steps: as §1
The nature of data set [12]: fT>MIC methicillin-resistant Staphylococcus aureus-infected kinetic model. The format is functional.

As for `C[C@@H](O)[C@H]1C(=O)N2C(C(=O)O)=C(S[C@@H]3CN[C@H](C(=O)Nc4cccc(C(=O)O)c4)C3)[C@H](C)[C@H]12` [ERTAPENEM], the fT>MIC in data set [1], in data set [2], in data set [5] and in data set [12] was 30% in each case. In addition, the half-life (usually how long it takes for the measured level to halve) in data set [3] was 3.9 h; in [8], 5.4 h. Moreover, the Vd in data set [4] was 16.1 L. The time of peak concentration (Tmax) (commonly the time at which the peak concentration occurs) in data set [6] is 0.5 h; in data set [9] it was 2.7 h. The clearance – broadly, the rate of elimination divided by the concentration – in data set [7] is 63.3 mL/min. The “Ratio AUC” value in the data set with Homo sapiens was found to be 0.99. Further, the Cmax (as a rule, the peak of the concentration-time curve) was determined as 115 µg/mL in data set [10] and 43 µg/mL in [11].
